Assay [1] concerns the target T1, RPA70N (Homo sapiens, UniProt P27694). Description: Fluorescence polarization anisotropy. The class given is binding. The note with it: for ligand efficiency: from FPA Kd. A digest of the protocol: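 Displacement of a FITC-labelled ATRIP-derived peptide from RPA70N was read as fluorescence polarization anisotropy. Compounds were titrated to give dose-dependent anisotropy changes, from which IC50 was determined. Kd was calculated from IC50 with the Cheng–Prusoff equation and reported as the average of n = 2.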

In assay [2] the test system is DNA-binding domain of RPA. The note with it: in vitro; cited from earlier work.
For another assay, the system named is RPA70N-p53. The note with it: cited from earlier work.
Another assay has as its system RPA70N-Rad9. The note with it: cited from earlier work.
The target in assay [3] is T1, RPA70N. Description: NMR. The class given is binding. The note with it: initial fragment hits.
Assay [4] has as its target full length heterotrimeric RPA (Homo sapiens, UniProt P27694). Description: Electrophoresis mobility shift assay. The class given is binding. The note with it: EMSA, concentrations up to 100 μM.

The structures appear in SMILES notation.

For the molecule `CCOc1ccc2cc(C3CN(C(=O)CCC(=O)O)N=C3c3ccc(Br)cc3)c(Cl)nc2c1` (centres unmarked) [Compound 1, reference compound], on RPA70N [1] (FPA assay), the “inhibition of the RPA70N-ATRIP interaction” value was “did not inhibit”. Moreover, the “disruption of RPA interaction with DNA” value in assay [2] is given as “disrupts its interaction with DNA”. With `CC(C)C1=C[C@]23CC[C@@H]4[C@](C)(CCC[C@@]4(C)C(=O)O)[C@H]2C[C@@H]1[C@@H](C(=O)O)[C@@H]3C(=O)O` [Compound 2, fumaropimaric acid], the “disruption of RPA70N-p53 interaction” value in the assay with RPA70N-p53 is “disrupt both RPA70N-Rad9 and RPA70N-p53 interactions”. Moreover, in the assay with RPA70N-Rad9, the “disruption of RPA70N-Rad9 interaction” value is “disrupt both RPA70N-Rad9 and RPA70N-p53 interactions”. With `O=C(O)c1sc2cc(Cl)ccc2c1Cl` [Compound 3], on RPA70N [3], the “ligand efficiency (LE)” value is given as 0.32.

Regarding `Clc1ccc(-c2nnn[nH]2)cc1` [Compound 4], the “ligand efficiency (LE)” value at RPA70N [3] is 0.32.

Molecule `O=C(O)c1sc2cc(-n3c(S)nnc3-c3ccccc3)ccc2c1Cl` [Compound 5] had a ligand efficiency on RPA70N [1] of 0.22. On the same count and under the same terms, the result for `O=C(O)c1cc2ccc(-n3c(S)nnc3-c3cccc(Oc4ccccc4)c3)cc2s1` [Compound 13e] reads 0.17.

Take `O=C(O)c1sc2cc(-n3c(S)nnc3-c3cccc(Oc4ccccc4)c3)ccc2c1Cl` [Compound 14d]: the ligand efficiency at RPA70N [1] was 0.18. As to `O=C(O)c1sc2cc(-n3c(S)nnc3-c3ccc(Br)c(Cl)c3)ccc2c1Cl` [Compound 14n], the “disruption of RPA-ssDNA interactions” value in assay [4] was “Neither 14q nor 14n showed evidence of disrupting RPA-ssDNA interactions”. Same read-out and setting: the result for `O=C(O)c1sc2cc(-n3c(S)nnc3-c3ccc(Cl)c(Cl)c3)ccc2c1Cl` [Compound 14q] reads “Neither 14q nor 14n showed evidence of disrupting RPA-ssDNA interactions”.

The values are drawn from article PMC3728914 (ACS medicinal chemistry letters, 2013).
